Data published in ChEMBL document CHEMBL5376013, “Design, synthesis and biological evaluation of novel morpholinopyrimidine-5-carbonitrile derivatives as dual PI3K/mTOR inhibitors” (RSC Med Chem, 2024).

Experiments:
Format in all cases: functional
Conditions in all cases: read-out: GI
SK-MEL-2 = test: Antitumor activity against human SK-MEL-2 cells assessed as growth inhibition at 10 uM relative to control
Outline: (§1)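 After drug addition, plates were incubated 48 h at 37 °C under 5% CO2. Adherent cells were fixed with cold TCA (10% final, 60 min, 4 °C) and suspension cells with 16% final TCA. Staining used 0.4% SRB in 1% acetic acid, solubilized in 10 mM trizma, read at A515. Percent growth was calculated from time-zero, control and treated absorbances.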

SR = test: Antitumor activity against human SR cells assessed as growth inhibition at 10 uM relative to control
Outline: (§2)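 Drug exposure 48 h at 37 °C, 5% CO2. Adherent cells fixed with cold TCA (10% final), suspension cells with TCA (16% final). Stained with 0.4% SRB in 1% acetic acid, dissolved in 10 mM Tris, A515. Growth relative to time-zero and untreated control.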

LOX IMVI = test: Antitumor activity against human LOX IMVI cells assessed as growth inhibition at 10 uM relative to control; outline: as §1
SF-295 = test: Antitumor activity against human SF-295 cells assessed as growth inhibition at 10 uM relative to control; outline: as §1
MDA-MB-231 = test: Antitumor activity against human MDA-MB-231 cells assessed as growth inhibition at 10 uM relative to control; outline: as §1
SNB-75 = test: Antitumor activity against human SNB-75 cells assessed as growth inhibition at 10 uM relative to control; outline: as §2
786-0 = test: Antitumor activity against human 786-0 cells assessed as growth inhibition at 10 uM relative to control; outline: as §1
COLO 205 = test: Antitumor activity against human COLO 205 cells assessed as growth inhibition at 10 uM relative to control; outline: as §1
HCT-15 = test: Antitumor activity against human HCT-15 cells assessed as growth inhibition at 10 uM relative to control; outline: as §1
UACC-62 = test: Antitumor activity against human UACC-62 cells assessed as growth inhibition at 10 uM relative to control; outline: as §2
TK-10 = test: Antitumor activity against human TK-10 cells assessed as growth inhibition at 10 uM relative to control; outline: as §2
MDA-MB-468 = test: Antitumor activity against human MDA-MB-468 cells assessed as growth inhibition at 10 uM relative to control; outline: as §1
SF-268 = test: Antitumor activity against human SF-268 cells assessed as growth inhibition at 10 uM relative to control; outline: as §1
RXF 393 = test: Antitumor activity against human RXF 393 cells assessed as growth inhibition at 10 uM relative to control; outline: as §1
SK-MEL-5 = test: Antitumor activity against human SK-MEL-5 cells assessed as growth inhibition at 10 uM relative to control; outline: as §2
SK-OV-3 = test: Antitumor activity against human SK-OV-3 cells assessed as growth inhibition at 10 uM relative to control; outline: as §2
OVCAR-8 = test: Antitumor activity against human OVCAR-8 cells assessed as growth inhibition at 10 uM relative to control; outline: as §1
HOP-92 = test: Antitumor activity against human HOP-92 cells assessed as growth inhibition at 10 uM relative to control; outline: as §1
ACHN = test: Antitumor activity against human ACHN cells assessed as growth inhibition at 10 uM relative to control; outline: as §1
NCI/ADR-RES = test: Antitumor activity against human NCI-ADR-RES cells assessed as growth inhibition at 10 uM relative to control; outline: as §1
CCRF-CEM = test: Antitumor activity against human CCRF-CEM cells assessed as growth inhibition at 10 uM relative to control; outline: as §1
Hs-578T = test: Antitumor activity against human Hs-578T cells assessed as growth inhibition at 10 uM relative to control; outline: as §1
IGROV-1 = test: Antitumor activity against human IGROV-1 cells assessed as growth inhibition at 10 uM relative to control; outline: as §1
SN12C = test: Antitumor activity against human SN12C cells assessed as growth inhibition at 10 uM relative to control; outline: as §2
HT-29 = test: Antitumor activity against human HT-29 cells assessed as growth inhibition at 10 uM relative to control; outline: as §1
MDA-MB-435 = test: Antitumor activity against human MDA-MB-435 cells assessed as growth inhibition at 10 uM relative to control; outline: as §1
UO-31 = test: Antitumor activity against human UO-31 cells assessed as growth inhibition at 10 uM relative to control; outline: as §2
SF-539 = test: Antitumor activity against human SF-539 cells assessed as growth inhibition at 10 uM relative to control; outline: as §1
HL-60 = test: Antitumor activity against human HL-60 cells assessed as growth inhibition at 10 uM relative to control; outline: as §1
Malme-3M = test: Antitumor activity against human Malme-3M cells assessed as growth inhibition at 10 uM relative to control; outline: as §1
MCF7 = test: Antitumor activity against human MCF7 cells assessed as growth inhibition at 10 uM relative to control; outline: as §1
NCI-H522 = test: Antitumor activity against human NCI-H522 cells assessed as growth inhibition at 10 uM relative to control; outline: as §1
HCT-116 = test: Antitumor activity against human HCT-116 cells assessed as growth inhibition at 10 uM relative to control; outline: as §1
T47D = test: Antitumor activity against human T47D cells assessed as growth inhibition at 10 uM relative to control; outline: as §2
A549 = test: Antitumor activity against human A549 cells assessed as growth inhibition at 10 uM relative to control; outline: as §1
HOP-62 = test: Antitumor activity against human HOP-62 cells assessed as growth inhibition at 10 uM relative to control; outline: as §1
K562 = test: Antitumor activity against human K562 cells assessed as growth inhibition at 10 uM relative to control; outline: as §1
NCI-H23 = test: Antitumor activity against human NCI-H23 cells assessed as growth inhibition at 10 uM relative to control; outline: as §1
NCI-H226 = test: Antitumor activity against human NCI-H226 cells assessed as growth inhibition at 10 uM relative to control; outline: as §1
SW-620 = test: Antitumor activity against human SW-620 cells assessed as growth inhibition at 10 uM relative to control; outline: as §2
RPMI-8226 = test: Antitumor activity against human RPMI-8226 cells assessed as growth inhibition at 10 uM relative to control; outline: as §1
MOLT-4 = test: Antitumor activity against human MOLT-4 cells assessed as growth inhibition at 10 uM relative to control; outline: as §1
U-251 = test: Antitumor activity against human U-251 cells assessed as growth inhibition at 10 uM relative to control; outline: as §2
CAKI-1 = test: Antitumor activity against human CAKI-1 cells assessed as growth inhibition at 10 uM relative to control; outline: as §1
DU-145 = test: Antitumor activity against human DU-145 cells assessed as growth inhibition at 10 uM relative to control; outline: as §1
A498 = test: Antitumor activity against human A498 cells assessed as growth inhibition at 10 uM relative to control; outline: as §1

SMILES: CSc1nc(O)c(C#N)c(-c2ccc(Cl)cc2)n1
- inhibition of growth at 10 µM (SK-MEL-2): < 1%
- inhibition of growth at 10 µM (SR): < 1%
- inhibition of growth at 10 µM (LOX IMVI): < 1%
- inhibition of growth at 10 µM (SF-295): < 1%
- inhibition of growth at 10 µM (MDA-MB-231): < 1%
- inhibition of growth at 10 µM (SNB-75): 11.3%
- inhibition of growth at 10 µM (786-0): < 1%
- inhibition of growth at 10 µM (COLO 205): < 1%
- inhibition of growth at 10 µM (HCT-15): < 1%
- inhibition of growth at 10 µM (UACC-62): < 1%
- inhibition of growth at 10 µM (TK-10): < 1%
- inhibition of growth at 10 µM (MDA-MB-468): < 1%
- inhibition of growth at 10 µM (SF-268): < 1%
- inhibition of growth at 10 µM (RXF 393): < 1%
- inhibition of growth at 10 µM (SK-MEL-5): < 1%
- inhibition of growth at 10 µM (SK-OV-3): < 1%
- inhibition of growth at 10 µM (OVCAR-8): < 1%
- inhibition of growth at 10 µM (HOP-92): 24.7%
- inhibition of growth at 10 µM (ACHN): < 1%
- inhibition of growth at 10 µM (NCI/ADR-RES): < 1%
- inhibition of growth at 10 µM (CCRF-CEM): < 1%
- inhibition of growth at 10 µM (Hs-578T): < 1%
- inhibition of growth at 10 µM (IGROV-1): < 1%
- inhibition of growth at 10 µM (SN12C): < 1%
- inhibition of growth at 10 µM (HT-29): < 1%
- inhibition of growth at 10 µM (MDA-MB-435): < 1%
- inhibition of growth at 10 µM (UO-31): < 1%
- inhibition of growth at 10 µM (SF-539): < 1%
- inhibition of growth at 10 µM (HL-60): < 1%
- inhibition of growth at 10 µM (Malme-3M): < 1%
- inhibition of growth at 10 µM (MCF7): 11%
- inhibition of growth at 10 µM (NCI-H522): < 1%
- inhibition of growth at 10 µM (HCT-116): < 1%
- inhibition of growth at 10 µM (T47D): < 1%
- inhibition of growth at 10 µM (A549): < 1%
- inhibition of growth at 10 µM (HOP-62): < 1%
- inhibition of growth at 10 µM (K562): < 1%
- inhibition of growth at 10 µM (NCI-H23): < 1%
- inhibition of growth at 10 µM (NCI-H226): < 1%
- inhibition of growth at 10 µM (SW-620): < 1%
- inhibition of growth at 10 µM (RPMI-8226): < 1%
- inhibition of growth at 10 µM (MOLT-4): < 1%
- inhibition of growth at 10 µM (U-251): < 1%
- inhibition of growth at 10 µM (CAKI-1): < 1%
- inhibition of growth at 10 µM (DU-145): < 1%
- inhibition of growth at 10 µM (A498): < 1%
